The values below come from ChEMBL document CHEMBL1833919, “Does the combination of optimal substitutions at the C²-, N⁵- and N⁸-positions of the pyrazolo-triazolo-pyrimidine scaffold guarantee selective modulation of the human A₃ adenosine receptors?” (Bioorg Med Chem, 2011).

pKi: −log10 of the molar value. Some results are limits rather than exact numbers.

The target of one assay is T1, Adenosine receptor A1 (Homo sapiens, UniProt P30542).
T1 sequence (P30542 whole entry): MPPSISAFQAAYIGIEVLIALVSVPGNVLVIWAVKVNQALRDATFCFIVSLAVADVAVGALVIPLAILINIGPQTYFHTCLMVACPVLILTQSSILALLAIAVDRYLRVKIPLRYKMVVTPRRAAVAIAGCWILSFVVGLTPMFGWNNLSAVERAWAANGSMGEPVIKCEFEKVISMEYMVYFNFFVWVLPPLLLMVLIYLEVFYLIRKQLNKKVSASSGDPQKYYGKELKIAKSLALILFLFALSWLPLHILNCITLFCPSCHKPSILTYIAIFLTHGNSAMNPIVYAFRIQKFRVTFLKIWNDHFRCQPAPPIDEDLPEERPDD
Nature of the assay: Displacement of [3H]CCPA from human recombinant adenosine A1 receptor expressed in CHO cells after 3 hrs. Format: cell-based. The method, boiled down: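 CHO membranes (two-step spin, stored -80 °C), 20 μg protein, incubated 3 h at 25 °C in 200 μL 50 mM Tris/HCl pH 7.4 with 1 nM [3H]CCPA, 0.2 U/mL adenosine deaminase and a range of test concentrations. Nonspecific binding with 1 mM theophylline. Filtration and scintillation counting. Ki by Cheng-Prusoff; n = 3-6, geometric means, 95% CI.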
In general terms: In a radioligand displacement assay an active substance lowers the binding of a labelled ligand.

Another assay deals with T2, Adenosine receptor A3 (Homo sapiens, UniProt P0DMS8).
T2 sequence (P0DMS8 whole entry): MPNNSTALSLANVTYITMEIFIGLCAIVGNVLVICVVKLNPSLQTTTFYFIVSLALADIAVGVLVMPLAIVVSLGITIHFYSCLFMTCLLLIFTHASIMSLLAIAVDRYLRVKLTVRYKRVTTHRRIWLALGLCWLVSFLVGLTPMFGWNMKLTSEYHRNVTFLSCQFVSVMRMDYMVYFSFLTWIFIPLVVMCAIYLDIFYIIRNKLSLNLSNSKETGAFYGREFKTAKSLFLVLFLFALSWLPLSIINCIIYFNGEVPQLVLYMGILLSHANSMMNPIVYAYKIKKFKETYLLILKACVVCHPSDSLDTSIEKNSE
In words: Displacement of [3H]NECA from human recombinant adenosine A3 receptor expressed in CHO cells after 3 hrs. Format: cell-based. A digest of the protocol: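 20 μg membrane protein in 50 mM Tris/HCl, 1 mM EDTA, 10 mM MgCl2, pH 8.25 with 10 nM [3H]NECA and test compound over a concentration range, 3 h at 25 °C. Nonspecific binding with 100 μM R-PIA. Filtration, then counting. Ki via Cheng-Prusoff; n = 3-6, geometric means with 95% CI.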

A further assay has as its target T3, Adenosine receptor A2b (Homo sapiens, UniProt P29275).
T3 sequence (P29275 whole entry): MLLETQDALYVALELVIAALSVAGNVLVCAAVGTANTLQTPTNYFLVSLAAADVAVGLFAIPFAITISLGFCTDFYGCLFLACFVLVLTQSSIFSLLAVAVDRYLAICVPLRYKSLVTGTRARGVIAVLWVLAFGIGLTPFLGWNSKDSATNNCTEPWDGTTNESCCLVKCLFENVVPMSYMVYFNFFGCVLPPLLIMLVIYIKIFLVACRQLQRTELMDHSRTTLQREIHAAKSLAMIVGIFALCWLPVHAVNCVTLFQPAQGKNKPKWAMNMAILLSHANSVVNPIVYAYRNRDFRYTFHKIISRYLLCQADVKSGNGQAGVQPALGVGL
Nature of the assay: Antagonist activity human recombinant adenosine 2B receptor expressed in CHO cells assessed as inhibition of NECA-stimulated adenylyl cyclase activity. Format: functional, cell-based. A digest of the protocol: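 Membranes from hA2B-expressing CHO cells, single 54,000g 30-min spin, resuspended in 50 mM Tris/HCl pH 7.4 and used at once. Incubated 20 min with about 150,000 cpm [α-32P]ATP, no EGTA or NaCl. IC50 from concentration-dependent inhibition of NECA-stimulated adenylyl cyclase, converted to Ki; n = 3-6, geometric means with 95% confidence limits.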

The next assay has as its target Adenosine receptor A2a (Homo sapiens, UniProt P29274). In words: Displacement of [3H]NECA from human recombinant adenosine 2A receptor expressed in CHO cells after 3 hrs. Format: cell-based. A digest of the protocol: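 Membranes at 50 μg protein, incubated 3 h at 25 °C in 50 mM Tris/HCl, 10 mM MgCl2, pH 7.4 with 30 nM [3H]NECA and varied test concentrations. 100 μM R-PIA defined nonspecific binding. Bound ligand separated on glass-fiber filters and counted. Ki by Cheng-Prusoff; n = 3-6, geometric means, 95% CI.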

The species named for a further assay is Homo sapiens. In words: Selectivity ratio of Ki for human recombinant adenosine 2a receptor to Ki for human recombinant adenosine A3 receptor.
The target of assay [1] is Adenosine receptors; A1 & A3 (Homo sapiens) (UniProt P30542+P0DMS8). Nature of the assay: Selectivity ratio of Ki for human recombinant adenosine A1 receptor to Ki for human recombinant adenosine A3 receptor.

Sequence of Adenosine receptor A2a (P29274 whole entry): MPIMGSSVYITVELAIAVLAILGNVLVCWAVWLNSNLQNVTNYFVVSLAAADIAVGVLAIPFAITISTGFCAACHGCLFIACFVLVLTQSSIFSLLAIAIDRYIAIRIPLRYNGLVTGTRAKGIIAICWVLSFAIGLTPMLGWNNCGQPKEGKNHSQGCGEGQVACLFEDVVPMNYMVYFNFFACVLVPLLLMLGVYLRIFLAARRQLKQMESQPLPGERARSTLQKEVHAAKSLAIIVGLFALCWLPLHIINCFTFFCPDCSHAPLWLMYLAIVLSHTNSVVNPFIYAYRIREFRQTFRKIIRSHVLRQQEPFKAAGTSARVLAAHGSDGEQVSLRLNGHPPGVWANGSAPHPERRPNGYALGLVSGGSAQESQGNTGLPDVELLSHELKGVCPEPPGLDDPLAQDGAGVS

For the compound `O=C(Cc1ccccc1)Nc1nc2nn(CCc3ccccc3)cc2c2nc(-c3ccc(Br)cc3)nn12`, the negative logarithm of the Ki (pKi) on Adenosine receptor A1, at Adenosine receptor A3, at Adenosine receptor A2b and at Adenosine receptor A2a was under 5.00 each time.
In the case of `COc1ccc(NC(=O)Nc2nc3nn(C)cc3c3nc(-c4ccc(C(F)(F)F)cc4)nn23)cc1`, the pKi on Adenosine receptor A1 is under 4.00; on Adenosine receptor A3, 8.63; on Adenosine receptor A2b, under 5.00; on Adenosine receptor A2a, under 4.00. The Ratio Ki (in the assay listed under Homo sapiens; in assay [1]) was over 42400 in each case.
In the case of `O=C(Nc1nc2nn(CCc3ccccc3)cc2c2nc(-c3ccc(Cl)cc3)nn12)c1ccccc1`, the negative-log Ki (pKi) on Adenosine receptor A1 was 6.66; on Adenosine receptor A3, 7.94; at Adenosine receptor A2b, under 4.52; on Adenosine receptor A2a, 4.71. The Ratio Ki in the assay filed under Homo sapiens was determined as 1700; in assay [1], 19.4.
Turning to `O=C(Nc1nc2nn(CCc3ccccc3)cc2c2nc(-c3ccc(F)cc3)nn12)c1ccccc1`, the pKi is 6.40 at Adenosine receptor A1, 7.77 on Adenosine receptor A3, under 4.52 on Adenosine receptor A2b and 5.39 on Adenosine receptor A2a. The Ratio Ki stood at 236 in the assay listed under Homo sapiens and 23.1 in assay [1].
On to `Cn1cc2c(nc(NC(=O)Nc3ccc(F)cc3)n3nc(-c4ccc(Br)cc4)nc23)n1`, for which the negative logarithm of the Ki (pKi) on Adenosine receptor A1 was under 4.52; at Adenosine receptor A3, 8.76; on Adenosine receptor A2b, under 5.00; at Adenosine receptor A2a, 5.23. Besides, the Ratio Ki in the assay listed under Homo sapiens was 3450; in assay [1], over 17400.
Regarding `COc1ccc(NC(=O)Nc2nc3nn(C)cc3c3nc(-c4ccc(-c5ccccc5)cc4)nn23)cc1`, the negative-log Ki (pKi) was under 4.00 on Adenosine receptor A1, 8.68 at Adenosine receptor A3, under 5.00 at Adenosine receptor A2b and under 4.00 at Adenosine receptor A2a. In addition, the Ratio Ki (in the assay filed under Homo sapiens; in assay [1]) was over 47600 throughout.
In the case of `O=C(Cc1ccccc1)Nc1nc2nn(CCc3ccccc3)cc2c2nc(-c3ccccc3)nn12`, the pKi was 6.72 on Adenosine receptor A1, 8.52 on Adenosine receptor A3, under 4.52 at Adenosine receptor A2b and 6.21 on Adenosine receptor A2a. Moreover, the values for the Ratio Ki (in the assay listed under Homo sapiens; in assay [1]) were 203 and 63.6, respectively.
Turning to `Cn1cc2c(nc(NC(=O)Nc3ccc(F)cc3)n3nc(-c4ccc(Cl)cc4)nc23)n1`, the negative logarithm of the Ki (pKi) is under 4.52 on Adenosine receptor A1, 8.28 on Adenosine receptor A3, under 5.00 at Adenosine receptor A2b and 5.97 on Adenosine receptor A2a. In addition, the figures for the Ratio Ki (in the assay filed under Homo sapiens; in assay [1]) were 200 and over 5660, respectively.
As to `O=C(Cc1ccccc1)Nc1nc2nn(CCc3ccccc3)cc2c2nc(-c3ccc(F)cc3)nn12`, the negative logarithm of the Ki (pKi) was 6.63 at Adenosine receptor A1, 8.48 on Adenosine receptor A3, under 4.52 at Adenosine receptor A2b and 6.24 at Adenosine receptor A2a. Besides, the Ratio Ki in the assay listed under Homo sapiens was 171; in assay [1], 69.5.
In the case of `COc1ccc(NC(=O)Nc2nc3nn(C)cc3c3nc(-c4ccc(Cl)cc4)nn23)cc1`, the pKi on Adenosine receptor A1 was 5.19; on Adenosine receptor A3, 8.88; on Adenosine receptor A2b it was under 5.00; at Adenosine receptor A2a it was 5.84. Besides, the Ratio Ki was found to be 1100 in the assay listed under Homo sapiens and 4880 in assay [1].
As to `Cn1cc2c(nc(N)n3nc(-c4ccc(-c5ccccc5)cc4)nc23)n1`, the pKi on Adenosine receptor A1 is under 4.00; at Adenosine receptor A3 it was 6.83; at Adenosine receptor A2b it was under 5.00; at Adenosine receptor A2a it was under 4.52. The Ratio Ki in the assay filed under Homo sapiens is over 204; in assay [1] it was over 680.
In the case of `Cn1cc2c(nc(NC(=O)Nc3ccc(F)cc3)n3nc(-c4ccc(-c5ccccc5)cc4)nc23)n1`, the pKi is under 4.00 at Adenosine receptor A1, 8.39 at Adenosine receptor A3, under 5.00 on Adenosine receptor A2b and under 4.00 on Adenosine receptor A2a. Further, the Ratio Ki (in the assay filed under Homo sapiens; in assay [1]) was over 24600 throughout.
Consider `COc1ccc(-c2nc3c4cn(CCc5ccccc5)nc4nc(NC(=O)c4ccccc4)n3n2)cc1`, for which the pKi on Adenosine receptor A1 is 6.08; at Adenosine receptor A3, 7.54; on Adenosine receptor A2b it was under 5.00; at Adenosine receptor A2a it was 4.60. The Ratio Ki was found to be 872 in the assay listed under Homo sapiens and 28.8 in assay [1].
In the case of `Cn1cc2c(nc(NC(=O)Nc3ccccc3)n3nc(-c4ccc(Cl)cc4)nc23)n1`, the pKi at Adenosine receptor A1 was 5.26; on Adenosine receptor A3, 8.77; on Adenosine receptor A2b it was under 5.00; at Adenosine receptor A2a, 6.01. Besides, the Ratio Ki is 577 in the assay listed under Homo sapiens and 3250 in assay [1].
Regarding `Cn1cc2c(nc(NC(=O)Nc3ccc(F)cc3)n3nc(-c4ccc(C(F)(F)F)cc4)nc23)n1`, the pKi was 5.35 at Adenosine receptor A1, 8.72 on Adenosine receptor A3, under 5.00 on Adenosine receptor A2b and under 4.52 on Adenosine receptor A2a. Also, the Ratio Ki was over 15700 in the assay listed under Homo sapiens and 2310 in assay [1].
Turning to `O=C(Cc1ccccc1)Nc1nc2nn(CCc3ccccc3)cc2c2nc(-c3ccco3)nn12`, on Adenosine receptor A3, the negative-log Ki (pKi) is 7.35. The Ratio Ki in the assay filed under Homo sapiens came out at 1.33; in assay [1] it was 2.67.
Regarding `Cn1cc2c(nc(NC(=O)Nc3ccccc3)n3nc(-c4ccc(C(F)(F)F)cc4)nc23)n1`, the negative logarithm of the Ki (pKi) on Adenosine receptor A1 is 4.89; on Adenosine receptor A3, 8.46; on Adenosine receptor A2b it was under 5.00; at Adenosine receptor A2a, 4.44. Moreover, the Ratio Ki was found to be 10500 in the assay filed under Homo sapiens and 3750 in assay [1].
Take `O=C(Cc1ccccc1)Nc1nc2nn(CCc3ccccc3)cc2c2nc(-c3ccc(Cl)cc3)nn12`: the negative logarithm of the Ki (pKi) is 6.03 on Adenosine receptor A1, under 4.52 at Adenosine receptor A2b and 5.51 on Adenosine receptor A2a. In addition, the Ratio Ki in the assay filed under Homo sapiens was found to be 364; in assay [1] it was 110.
On to `Cn1cc2c(nc(NC(=O)Nc3ccccc3)n3nc(-c4ccc(Br)cc4)nc23)n1`, for which the pKi at Adenosine receptor A1 was under 5.00; at Adenosine receptor A3, 8.60; at Adenosine receptor A2b, under 5.00; at Adenosine receptor A2a, 5.63. In addition, the Ratio Ki was 944 in the assay listed under Homo sapiens and over 4000 in assay [1].
`Cn1cc2c(nc(NC(=O)Nc3ccccc3)n3nc(-c4ccco4)nc23)n1`: the Ratio Ki in the assay listed under Homo sapiens was found to be 2380; in assay [1], 3710.
Consider `COc1ccc(NC(=O)Nc2nc3nn(C)cc3c3nc(-c4ccc(Br)cc4)nn23)cc1`, for which the pKi was under 5.00 at Adenosine receptor A1, 8.71 on Adenosine receptor A3, under 5.00 on Adenosine receptor A2b and 5.08 on Adenosine receptor A2a. The Ratio Ki is 4310 in the assay listed under Homo sapiens and over 5130 in assay [1].
Take `Cn1cc2c(nc(N)n3nc(-c4ccc(C(F)(F)F)cc4)nc23)n1`: the pKi was under 4.00 on Adenosine receptor A1, 6.52 at Adenosine receptor A3, under 5.00 at Adenosine receptor A2b and 5.16 on Adenosine receptor A2a. The Ratio Ki was 22.8 in the assay filed under Homo sapiens and over 329 in assay [1].
As to `Cn1cc2c(nc(NC(=O)Nc3ccccc3)n3nc(-c4ccc(-c5ccccc5)cc4)nc23)n1`, the pKi at Adenosine receptor A1 was under 4.52; on Adenosine receptor A3, 8.23; at Adenosine receptor A2b it was under 5.00; at Adenosine receptor A2a, under 4.52. In addition, the Ratio Ki (in the assay listed under Homo sapiens; in assay [1]) was over 5090 in each case.

Usually pKi stands for the negative decadic logarithm of the Ki, by convention in mol/L.
